Data as given in ChEMBL document CHEMBL3751707, “Silicon Incorporated Morpholine Antifungals: Design, Synthesis, and Biological Evaluation” (ACS Med Chem Lett, 2015).
Converted amounts (≈) assume the structure as drawn.

Columns and labels:
Candida tropicalis [1] = experiment: Antifungal activity against Candida tropicalis ATCC 750 after 24 to 36 hrs by broth microdilution method; type: functional, organism-based
How it was run: (§1)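 CLSI broth microdilution against yeasts (M27-A3) and filamentous fungi (M38-A2). Read-outs: IC50 (concentration giving 50% growth inhibition), MIC, and MFC (minimum fungicidal concentration), all in μg/mL. Assay done twice in triplicate.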

Candida albicans [2] = experiment: Antifungal activity against Candida albicans ATCC 10231 after 72 hrs by broth microdilution method; type: functional; conditions: ATCC 10231, 72 h; how it was run: as §1
Cryptococcus neoformans [3] = experiment: Antifungal activity against Cryptococcus neoformans ATCC 34664 after 24 to 36 hrs by broth microdilution method; type: functional, organism-based; how it was run: as §1
Aspergillus niger [4] = experiment: Antifungal activity against Aspergillus niger ATCC 10578 after 48 hrs by broth microdilution method; type: functional, organism-based; conditions: ATCC 10578, 48 h; how it was run: as §1
Cryptococcus neoformans [5] = experiment: Antifungal activity against Cryptococcus neoformans ATCC 34664 after 72 hrs by broth microdilution method; type: functional; conditions: ATCC 34664, 72 h; how it was run: as §1
Nakaseomyces glabratus [6] = experiment: Antifungal activity against Candida glabrata NCYC 388 after 24 to 36 hrs by broth microdilution method; type: functional, organism-based; how it was run: as §1
Nakaseomyces glabratus [7] = experiment: Antifungal activity against Candida glabrata NCYC 388 after 72 hrs by broth microdilution method; type: functional; conditions: NCYC 388, 72 h; how it was run: as §1
Candida tropicalis [8] = experiment: Antifungal activity against Candida tropicalis ATCC 750 after 72 hrs by broth microdilution method; type: functional; conditions: ATCC 750, 72 h; how it was run: as §1
Aspergillus niger [9] = experiment: Antifungal activity against Aspergillus niger ATCC 10578 after 72 hrs by broth microdilution method; type: functional; conditions: ATCC 10578, 72 h; how it was run: as §1
Candida albicans [10] = experiment: Antifungal activity against Candida albicans ATCC 24433 after 72 hrs by broth microdilution method; type: functional; conditions: ATCC 24433, 72 h; how it was run: as §1
Candida albicans [11] = experiment: Antifungal activity against Candida albicans ATCC 24433 after 24 to 36 hrs by broth microdilution method; type: functional, organism-based; how it was run: as §1
Candida albicans [12] = experiment: Antifungal activity against Candida albicans ATCC 10231 after 24 to 36 hrs by broth microdilution method; type: functional, organism-based; how it was run: as §1
[13] = Toxicity in human RBC assessed as hemolysis upto 128 ug/ml; type: cell-based; conditions: erythrocyte
[14] = Metabolic stability in human liver microsomes after 30 mins by LC-MS/MS analysis; type: ADME; conditions: read-out: Stability
How it was run: (§2)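 Test compounds were incubated 30 min with liver microsomes (human or mouse, per line), and values are reported as % metabolic stability after 30 min.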

[15] = Metabolic stability in mouse liver microsomes after 30 mins by LC-MS/MS analysis; type: ADME; conditions: read-out: Stability; how it was run: as §2

Structure (SMILES) | MIC (Candida tropicalis [1]) | MIC (Cryptococcus neoformans [3]) | MIC (Aspergillus niger [4]) | MIC (Nakaseomyces glabratus [6]) | MIC (Candida albicans [11]) | MIC (Candida albicans [12]) | IC50 (Candida tropicalis [1]) | MFC (Candida albicans [2]) | IC50 (Cryptococcus neoformans [3]) | IC50 (Aspergillus niger [4]) | MFC (Cryptococcus neoformans [5]) | IC50 (Nakaseomyces glabratus [6]) | MFC (Nakaseomyces glabratus [7]) | MFC (Candida tropicalis [8]) | MFC (Aspergillus niger [9]) | MFC (Candida albicans [10]) | IC50 (Candida albicans [11]) | IC50 (Candida albicans [12]) | Activity [13] | also measured
CC(Cc1ccc(C(C)(C)C)cc1)CN1CC[Si](C)(C)CC1 (stereo not drawn) | 64 µg/mL (≈ 202 µM) | 2 µg/mL (≈ 6.3 µM) | 32 µg/mL (≈ 101 µM) | 4 µg/mL (≈ 12.6 µM) | 4 µg/mL (≈ 12.6 µM) | 0.5 µg/mL (≈ 1.57 µM) | 16 µg/mL (≈ 50.4 µM) | 0.5 µg/mL (≈ 1.57 µM) | 0.875 µg/mL (≈ 2.76 µM) | 13.8 µg/mL (≈ 43.5 µM) | 4 µg/mL (≈ 12.6 µM) | 1.52 µg/mL (≈ 4.79 µM) | 8 µg/mL (≈ 25.2 µM) | 64 µg/mL (≈ 202 µM) | 64 µg/mL (≈ 202 µM) | 8 µg/mL (≈ 25.2 µM) | 1.85 µg/mL (≈ 5.83 µM) | 0.31 µg/mL (≈ 0.976 µM) | Non-toxic | –
CC(Cc1ccc(C(C)(C)C)cc1)CN1CCCCC1 (stereo not drawn) [FENPROPIDIN] | 4 µg/mL (≈ 14.6 µM) | 1 µg/mL (≈ 3.66 µM) | 32 µg/mL (≈ 117 µM) | 0.5 µg/mL (≈ 1.83 µM) | 0.25 µg/mL (≈ 0.914 µM) | 1 µg/mL (≈ 3.66 µM) | 0.125 µg/mL (≈ 0.457 µM) | 2 µg/mL (≈ 7.31 µM) | 0.22 µg/mL (≈ 0.804 µM) | 16 µg/mL (≈ 58.5 µM) | 32 µg/mL (≈ 117 µM) | 0.1 µg/mL (≈ 0.366 µM) | 16 µg/mL (≈ 58.5 µM) | 256 µg/mL (≈ 936 µM) | 128 µg/mL (≈ 468 µM) | 0.5 µg/mL (≈ 1.83 µM) | 0.19 µg/mL (≈ 0.695 µM) | 0.27 µg/mL (≈ 0.987 µM) | Non-toxic | remaining at 0.5 h [14]: 34.4%; remaining at 0.5 h [15]: 1.1%
CC(Cc1ccc([Si](C)(C)C)cc1)CN1CC[Si](C)(C)CC1 (stereo not drawn) | 64 µg/mL (≈ 192 µM) | 8 µg/mL (≈ 24 µM) | 2 µg/mL (≈ 5.99 µM) | 8 µg/mL (≈ 24 µM) | 4 µg/mL (≈ 12 µM) | 1 µg/mL (≈ 3 µM) | 44.8 µg/mL (≈ 134 µM) | 4 µg/mL (≈ 12 µM) | 1.98 µg/mL (≈ 5.93 µM) | 0.5 µg/mL (≈ 1.5 µM) | 64 µg/mL (≈ 192 µM) | 1.75 µg/mL (≈ 5.24 µM) | 16 µg/mL (≈ 48 µM) | > 256 µg/mL | > 256 µg/mL | 8 µg/mL (≈ 24 µM) | 1.25 µg/mL (≈ 3.75 µM) | 0.45 µg/mL (≈ 1.35 µM) | Non-toxic | remaining at 0.5 h [14]: 44.5%; remaining at 0.5 h [15]: 17.3%
CC(Cc1ccc(C(C)(C)C)cc1)C(=O)NC[Si](C)(C)c1ccccc1 (stereo not drawn) | ≥ 256 µg/mL | ≥ 256 µg/mL | ≥ 256 µg/mL | ≥ 256 µg/mL | ≥ 256 µg/mL | ≥ 256 µg/mL | – | ≥ 256 µg/mL | – | – | ≥ 256 µg/mL | – | ≥ 256 µg/mL | ≥ 256 µg/mL | ≥ 256 µg/mL | ≥ 256 µg/mL | – | – | – | –

More lines, main results first:

MIC (Candida tropicalis [1]) | MIC (Cryptococcus neoformans [3]) | MIC (Aspergillus niger [4]) | MIC (Nakaseomyces glabratus [6]) | MIC (Candida albicans [11]) | MIC (Candida albicans [12]) | Structure (SMILES) | IC50 (Candida tropicalis [1]) | MFC (Candida albicans [2]) | IC50 (Cryptococcus neoformans [3]) | IC50 (Aspergillus niger [4]) | MFC (Cryptococcus neoformans [5]) | IC50 (Nakaseomyces glabratus [6]) | MFC (Nakaseomyces glabratus [7]) | MFC (Candida tropicalis [8]) | MFC (Aspergillus niger [9]) | MFC (Candida albicans [10]) | IC50 (Candida albicans [11]) | IC50 (Candida albicans [12]) | Activity [13] | also measured
16 µg/mL (≈ 57.7 µM) | 4 µg/mL (≈ 14.4 µM) | 256 µg/mL (≈ 922 µM) | 4 µg/mL (≈ 14.4 µM) | 8 µg/mL (≈ 28.8 µM) | 2 µg/mL (≈ 7.21 µM) | CCN(CC)CC(C)Cc1ccc([Si](C)(C)C)cc1 (stereo not drawn) | 4.85 µg/mL (≈ 17.5 µM) | 4 µg/mL (≈ 14.4 µM) | 1.5 µg/mL (≈ 5.4 µM) | 64 µg/mL (≈ 231 µM) | 32 µg/mL (≈ 115 µM) | 1.85 µg/mL (≈ 6.67 µM) | > 256 µg/mL | 256 µg/mL (≈ 922 µM) | > 256 µg/mL | 32 µg/mL (≈ 115 µM) | 3.75 µg/mL (≈ 13.5 µM) | 0.57 µg/mL (≈ 2.05 µM) | – | –
16 µg/mL (≈ 58.1 µM) | 1 µg/mL (≈ 3.63 µM) | 64 µg/mL (≈ 232 µM) | 1 µg/mL (≈ 3.63 µM) | 2 µg/mL (≈ 7.26 µM) | 0.5 µg/mL (≈ 1.81 µM) | CC(Cc1ccc([Si](C)(C)C)cc1)CN1CCCC1 (stereo not drawn) | 2.76 µg/mL (≈ 10 µM) | 2 µg/mL (≈ 7.26 µM) | 0.25 µg/mL (≈ 0.907 µM) | 50.1 µg/mL (≈ 182 µM) | 4 µg/mL (≈ 14.5 µM) | 0.319 µg/mL (≈ 1.16 µM) | 32 µg/mL (≈ 116 µM) | 128 µg/mL (≈ 465 µM) | 256 µg/mL (≈ 929 µM) | 8 µg/mL (≈ 29 µM) | 0.97 µg/mL (≈ 3.52 µM) | 0.31 µg/mL (≈ 1.13 µM) | – | –
2 µg/mL (≈ 6.5 µM) | 2 µg/mL (≈ 6.5 µM) | 2 µg/mL (≈ 6.5 µM) | 0.5 µg/mL (≈ 1.63 µM) | 1 µg/mL (≈ 3.25 µM) | 1 µg/mL (≈ 3.25 µM) | CC(Cc1ccc([Si](C)(C)C)cc1)CN1CCSCC1 (stereo not drawn) | 0.25 µg/mL (≈ 0.813 µM) | 2 µg/mL (≈ 6.5 µM) | 0.8 µg/mL (≈ 2.6 µM) | 1 µg/mL (≈ 3.25 µM) | 64 µg/mL (≈ 208 µM) | 0.25 µg/mL (≈ 0.813 µM) | 8 µg/mL (≈ 26 µM) | > 256 µg/mL | > 256 µg/mL | 8 µg/mL (≈ 26 µM) | 0.245 µg/mL (≈ 0.797 µM) | 0.5 µg/mL (≈ 1.63 µM) | Non-toxic | –
